From PubChem
The list is not random: actives were taken first. Their share in the collection is about 5.1%.
APP 5'UTR act – activators of APP 5'UTR luciferase reporter, primary screen, SH-SY5Y cells; SH-SY5Y APP 5'UTR luciferase reporter, luminescence; zero percent = DMSO vehicle wells; 1% of 190,000 active; activation, % at 2 µM;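 active means activation above a set limit, based on mean plus 3 SD of controls, cut at about 140% in these data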
STAT1 activator – STAT1 signaling activators, primary screen, cell-based, HTS, luciferase reporter | NIH 3T3 STAT1-luciferase reporter, IFN-gamma, luminescence; 100% = IFN-gamma alone, no compound | activation (% of control), % at 5.5 µM | 2.6% of 200,000 active;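 active means activation above the screen-wide mean activation plus 3 SD, cut at about 130% in these data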
STAT1 blocker – STAT1 signaling inhibitors, primary screen, cell-based, HTS, luciferase reporter. NIH 3T3 STAT1-luciferase reporter, IFN-gamma, luminescence. inhibition, % at 5.5 µM. 0.35% of 200,000 active;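 active means inhibition above a set limit, the mean inhibition across all tested compounds plus 3 SD, cut at about 34% in these data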
NF-kB neuron act – activators of NF-kB expression in neurons, primary screen, cell-based, HTS. fold change at 12.5 µM. 1.6% of 190,000 active. human neuronal cells, NF-kB reporter expression; hits give high values; in the data active means fold change above about 3.3
STAT3 activator – IL-6 driven STAT3 reporter potentiators, primary screen, U3A cells, luciferase, luminescence, MLSCN library; 0.91% of 190,000 active; AID 871, 2007; activation (% of control), % at 5.6 µM; IL-6 STAT3-luciferase reporter; 100% = signal with IL-6 EC80 alone;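 active means activation above the screen-wide mean of compound activation plus 3 SD, cut at about 130% in these data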
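Detection: reporter luminescence signal / Assay system: STAT1-lacking human U3A cells, STAT3 luciferase reporter / Incubation: compound pre-incubation 1 h before IL-6, then 6 h stimulation at 37 °C / Control set: IL-6-only high control / Read-out: % activation relative to IL-6 control / Probe or stimulus: Interleukin-6, 33 ng/mL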
STAT3 blocker – IL-6 driven STAT3 reporter inhibitors, primary screen, U3A cells, luciferase, luminescence, MLSCN library | IL-6 STAT3-luciferase reporter; host cell line lacks STAT1 | inhibition, % at 5.5 µM | 0.89% of 190,000 active | AID 862, 2007;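 active means inhibition above the mean inhibition across all screened compounds plus 3 SD, cut at about 44% in these data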
Each line names hits and unclear results; the compound was inactive in the other large screens.

Cc1cccc(NC(=O)c2cnc3sccn3c2=O)c1	APP 5'UTR act 166.9, NF-kB neuron act 5.54 (no result: STAT3 activator, STAT3 blocker)
CCSc1nnc(NC(=O)C(C)Sc2nc3ccccc3[nH]2)s1 (stereo unspecified)	none
CC(=O)c1ccc(N=C2SCCCN2C(=O)C2CCCC2)cc1	none
O=c1cc[nH]c2ccc([N+](=O)[O-])cc12	none
Cc1sc2nc(-c3cccnc3)nc(Cl)c2c1-c1ccccc1	none
CN1CCN(NC(=O)CN2C(=O)/C(=C/c3ccccc3Cl)SC2=S)CC1	none
O=C(Nc1ccc(Nc2ccccc2)cc1)c1ccco1	STAT1 activator 134.0, NF-kB neuron act 4.15
O=[N+]([O-])c1ccc(N/N=C/c2ccc[nH]2)cc1	NF-kB neuron act 26
COc1ccc(-c2nnc(SCC#N)o2)cc1	none
CCOc1ccc(C(=O)C[n+]2ccc(C(=O)NCc3ccccc3)cc2)cc1	none
O=C(Nc1ccc(SC(F)F)cc1)c1ccc(F)cc1	STAT1 activator 137, NF-kB neuron act 4.7
COc1ccc(-c2nnc(SCc3ccccc3F)o2)cc1	APP 5'UTR act 156.9, STAT1 activator 142.1, NF-kB neuron act 7.66
c1ccc(-c2noc(-c3cccnc3)n2)cc1	STAT1 activator 150.2, NF-kB neuron act 3.36
CCCCSc1ccc2nc(-c3ccc(C#N)cc3)cn2c1	STAT1 activator 131
O=c1[nH]c2cc3ccccc3cc2nc1C(F)(F)F	none
Cc1ccc(/C=C/C(=O)Nc2nc3ccccc3[nH]2)cc1	APP 5'UTR act 180, STAT1 activator 129
Cc1nc2c(sc3nc4c(cc32)COC(C)(C)C4)c(=O)n1CC(=O)NCc1ccco1	STAT1 activator 131
CC(C)n1c(-c2ccc(N(C)C)cc2)nc2ccccc21	APP 5'UTR act 170.4
CNC(=O)c1cc2c(s1)-c1ccccc1CC2	STAT1 activator 144.0
CCOc1ccc(-c2cc(C(=O)O)c3ccccc3n2)c(OCC)c1	STAT3 activator 135
O=C(NC(=S)N1CCCc2ccccc21)c1ccco1	STAT3 activator 135.3
Cc1ccc2c(C)c(C(=O)Nc3c(C)n(C)n(-c4ccccc4)c3=O)oc2c1C	none
COc1cccc(Nc2nc(-c3ccc4c(c3)OCCO4)cs2)c1	APP 5'UTR act 161.8, STAT1 activator 147.6
O=C(/C=C/c1ccco1)NC1=NCCS1	STAT1 activator 144.9
COc1ccc(C(=O)N/N=C/C2CC=CCC2)cc1OC (stereo unspecified)	none
CC(C)(C)S(=O)(=O)c1cnc2c(-c3ccc(Cl)cc3)cnn2c1N	none
Cc1cccc(CSc2nc3c(cc2C#N)CCC3)c1	none
CCOC(=O)C1=C(C)N=c2s/c(=C/c3ccccc3)c(=O)n2C1c1ccc(OC)c(OC)c1 (stereo unspecified)	none
O=[N+]([O-])c1ccc(/C=N/Nc2ncc(-c3ccccc3)cn2)cc1	none
COc1cc(SC)ccc1C(=O)Nc1cccc(C)n1	APP 5'UTR act 244, STAT1 activator 144
CCOC(=O)c1cnc2c(N=Nc3cccc(Cl)c3)c(N)nn2c1N	none
CC(=O)OCC1=C(C(=O)O)N2C(=O)C(NC(=O)CCn3nc(C(F)(F)F)c(Br)c3C3CC3)C2SC1 (stereo unspecified)	none (no result: NF-kB neuron act)
COC(=O)c1ccc(/C=N/NC(=O)c2cccc(F)c2)cc1	STAT1 activator 130
CCOc1ccc(Nc2ncnc3c2cnn3-c2ccccc2)cc1	none
COc1ccc(C(=O)NCCCc2nc3ccccc3n2Cc2ccccc2C)cc1OC	none
Cc1nc2sc(-c3ccccc3)cc2c(=O)n1/N=C/N(C)C	STAT1 activator 147.2
COc1cc2ccccc2cc1C(=O)NCC(c1cccs1)N(C)C (stereo unspecified)	none
Cn1c(Oc2ccc(F)cc2F)c(C=O)c2ccccc21	none
O=C(O)C1CC=CCC1C(=O)Nc1ccccc1 (stereo unspecified)	none
Cc1ccc(/C=N/NC(=O)c2cccc(S(=O)(=O)N3CCOCC3)c2)o1	none
Clc1ccc2nc(-c3ccc4c(c3)OCO4)cn2c1	APP 5'UTR act 158, STAT1 blocker 65, NF-kB neuron act 5, STAT3 blocker 83
Cn1c(SCc2nc3ccccc3c(=O)[nH]2)nc2ccccc21	none
Cc1ccc(-c2csc(/C(C#N)=C(\O)CCl)n2)cc1	STAT1 activator 140
CCOc1ccc(/C=C/C(=O)Nc2ccc(OC)cc2[N+](=O)[O-])cc1	none
Cc1nc(CC(C)C)cc(C(=O)N2CCCC(CNS(=O)(=O)c3cccs3)C2)n1 (stereo unspecified)	none
COc1ccccc1N1C(=O)c2cccc3c(C(=O)O)ccc(c23)C1=O	none
CN(/N=C/c1cccnc1)c1cnc2ccccc2n1	APP 5'UTR act 170.4, STAT1 activator 172.4, STAT3 activator 151.5
O=C(NCc1ccco1)C(c1cccs1)N(C(=O)C1COc2ccccc2O1)c1cccc(O)c1 (stereo unspecified)	none
CN(C)c1ccc(N=Cc2nc(-c3ccccc3)oc2O)cc1	none
CSCCC(=O)Nc1nc(-c2ccccn2)cs1	none
C/C(=N/NS(=O)(=O)c1ccc(Cl)cc1)c1cccc(NC(=O)c2ccc(Cl)cc2Cl)c1	none
O=C(Nc1ccc(N2CCOCC2)c(Cl)c1)c1ccco1	STAT1 activator 148.6, NF-kB neuron act 3.44
COc1ccc(N(CC(=O)NCCSc2ccccn2)S(C)(=O)=O)cc1	none
COc1ccc(C(CC(=O)Nc2cc(OC)cc(OC)c2)n2cccc2)cc1 (stereo unspecified)	none
COc1c(C)cccc1C(=O)Nc1ccc(CN2CCOCC2)cc1	STAT1 activator 129.8
Cc1ccc(N/N=C(\C#N)C(N)=S)cc1C	none
COc1ccccc1N1C(=O)S/C(=C\c2cc(C)n(C)c2C)C1=O	STAT1 activator 137
O=C(N/N=C/C=C/c1ccccc1)c1cc2c(ccc3ccccc32)o1	none
O=C(O)C1CC(=O)N(c2ccc(OCc3ccccc3)cc2)C1 (stereo unspecified)	none
Cc1ccc(-c2nc(-c3ccccn3)no2)cc1	STAT1 blocker 90.3, STAT3 blocker 106.7
O=C(Nc1cccnc1Cl)c1noc2c1CCc1ccccc1-2	STAT1 activator 134.9
C/C(=N\Nc1ccccn1)c1cccs1	STAT1 activator 137
Cc1ccc(NC(=O)N2CCCC2C(=O)NCC2CCCO2)cc1 (stereo unspecified)	none
COc1cccc(-c2nc(-c3ccccn3)no2)c1OC	STAT1 activator 136.2
Cc1ccc(C(=O)NCCSC(C)(C)C)cc1	NF-kB neuron act 4.13
O=C(N/N=C\c1ccc(F)cc1)c1ccc(F)cc1	STAT1 activator 145
CCOC(=O)c1ccc(NC(=O)/C=C/c2cccs2)cc1	STAT1 activator 143.1
CN(CC(=O)Nc1cccc2ccccc12)C(=O)/C=C/c1cccs1	none
COC(=O)c1ccc(C)c(NC(=O)c2ccc(Cl)c([N+](=O)[O-])c2)c1	none
CCOc1cc(/C=C2/NC(=O)N(Cc3ccccc3F)C2=O)ccc1O	NF-kB neuron act 5.89
CC(O)CNCCCCOc1ccc(OCc2ccccc2)cc1 (stereo unspecified)	none
